{"source": "ChEMBL document CHEMBL4680254", "about": "“Design, synthesis and discovery of 2(1H)-quinolone derivatives for the treatment of pulmonary fibrosis through inhibition of TGF-β/smad dependent and independent pathway” (Eur J Med Chem, 2020)", "key": {"[1]": {"system": "L929", "experiment": "Antimigratory activity in mouse L929 cells assessed as inhibition of TGF-beta-induced cell migration at 10 uM incubated for 24 hrs by wound healing assay", "format": "functional, cell-based", "how_it_was_run": "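Mouse L929 fibroblasts (MEM, 10% FBS, 37 °C, 5% CO₂) were grown to confluence and scratched with a pipette tip to a 100 µm wound. They were then kept in serum-free medium with or without TGF-β 5 ng/ml and compound 10 µM for 24 h. Wounds were imaged by light microscopy at 0, 12 and 24 h.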"}, "[2]": {"system": "NRK-49F", "experiment": "Inhibition of TGF-beta-induced collagen accumulation in rat NRK-49F cells incubated for 2 days by PSR staining based microscopic analysis", "format": "functional, cell-based", "conditions": "48 h"}, "[3]": {"system": "NRK-49F", "experiment": "Inhibition of TGF-beta-induced collagen accumulation in rat NRK-49F cells at 10 uM incubated for 2 days by PSR staining based microscopic analysis relative to control", "format": "functional", "conditions": "48 h, time 2 day", "how_it_was_run": "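NRK-49F cells were grown 3 days in DMEM with 5% FBS, then 2 days in DMEM with 1% ITS. Next came 2 days with TGF-β 5 ng/ml plus or minus compound 10 µM. Cells were fixed in 4% paraformaldehyde and stained 4 h with 0.1% Picrosirius Red, then rinsed with acetic acid. Dye was eluted with 0.1 M NaOH and OD read at 540 nm. Inhibition = […] ×100%, in triplicate.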"}, "[4]": {"experiment": "Cytotoxicity against rat NRK-49F cells assessed as cell survival rate at 10 uM incubated for 72 hrs by MTT assay", "format": "cell-based", "conditions": "read-out: Activity", "how_it_was_run": "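NRK-49F cells were seeded at 0.5×10^5 cells/ml, cultured overnight, then exposed to compound 10 µM for 72 h. MTT was added and incubated 4 h, formazan dissolved in DMSO and absorbance read. Survival = (treated − zero)/(blank − zero) A ×100%, done in triplicate.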"}}, "note": "Calls of active or inactive are those of the source. The calls are words filed in the database; no cut-off is given here."}
{"smiles": "O=C(CN1CCCC1)Nc1ccc(Sc2cc(=O)[nH]c3ccccc23)cc1", "values": [{"measurement": "inhibition", "setting": "[1]", "value": "Active"}, {"measurement": "IC50", "setting": "[2]", "value": 5.33, "unit": "µM"}, {"measurement": "inhibition at 10 µM", "setting": "[3]", "value": 80.9, "unit": "%"}, {"measurement": "viability at 72 h, 10 µM", "setting": "[4]", "value": 87, "unit": "%"}]}
{"smiles": "CC(C)(C)N1CCN(CC(=O)Nc2ccc(Oc3cc(=O)[nH]c4ccccc34)c(F)c2)CC1", "values": [{"measurement": "inhibition", "setting": "[1]", "value": "Active"}, {"measurement": "IC50", "setting": "[2]", "value": 4.47, "unit": "µM"}, {"measurement": "inhibition at 10 µM", "setting": "[3]", "value": 78, "unit": "%"}, {"measurement": "viability at 72 h, 10 µM", "setting": "[4]", "value": 93.1, "unit": "%"}]}
{"smiles": "O=C(CN1CCN(C(=O)C2CC2)CC1)Nc1ccc(Oc2cc(=O)[nH]c3ccccc23)cc1", "values": [{"measurement": "inhibition at 10 µM", "setting": "[3]", "value": 78.3, "unit": "%"}, {"measurement": "viability at 72 h, 10 µM", "setting": "[4]", "value": 92.2, "unit": "%"}]}
{"smiles": "O=C(CN1CCCCC1)Nc1ccc(Sc2cc(=O)[nH]c3ccccc23)cc1", "values": [{"measurement": "inhibition at 10 µM", "setting": "[3]", "value": 28.4, "unit": "%"}, {"measurement": "viability at 72 h, 10 µM", "setting": "[4]", "value": 93.5, "unit": "%"}]}
{"smiles": "O=C(CN1CCCC1)Nc1ccc(Oc2cc(=O)[nH]c3ccccc23)cc1", "values": [{"measurement": "inhibition at 10 µM", "setting": "[3]", "value": 68, "unit": "%"}, {"measurement": "viability at 72 h, 10 µM", "setting": "[4]", "value": 82.2, "unit": "%"}]}
{"smiles": "CC(C)(C)N1CCN(CC(=O)Nc2ccc(Oc3cc(=O)[nH]c4ccccc34)cc2)CC1", "values": [{"measurement": "inhibition at 10 µM", "setting": "[3]", "value": 73.2, "unit": "%"}, {"measurement": "viability at 72 h, 10 µM", "setting": "[4]", "value": 92.7, "unit": "%"}]}
{"smiles": "O=C(CN1CCN(C(=O)C2CC2)CC1)Nc1ccc(Oc2ccc3ccc(=O)[nH]c3c2)c(F)c1", "values": [{"measurement": "inhibition at 10 µM", "setting": "[3]", "value": 56.6, "unit": "%"}, {"measurement": "viability at 72 h, 10 µM", "setting": "[4]", "value": 98.2, "unit": "%"}]}
{"smiles": "CC(=O)N1CCN(CC(=O)Nc2ccc(Nc3cc(=O)[nH]c4ccccc34)cc2)CC1", "values": [{"measurement": "inhibition at 10 µM", "setting": "[3]", "value": 39, "unit": "%"}, {"measurement": "viability at 72 h, 10 µM", "setting": "[4]", "value": 72.5, "unit": "%"}]}
{"smiles": "CCN(CC)CC(=O)Nc1ccc(Sc2cc(=O)[nH]c3ccccc23)cc1", "values": [{"measurement": "inhibition at 10 µM", "setting": "[3]", "value": 58.6, "unit": "%"}, {"measurement": "viability at 72 h, 10 µM", "setting": "[4]", "value": 85.5, "unit": "%"}]}
{"smiles": "CN1CCN(CC(=O)Nc2ccc(Oc3cc(=O)[nH]c4ccccc34)cc2)CC1", "values": [{"measurement": "inhibition at 10 µM", "setting": "[3]", "value": 43.7, "unit": "%"}, {"measurement": "viability at 72 h, 10 µM", "setting": "[4]", "value": 80.2, "unit": "%"}]}
{"smiles": "CN(C)C1CCN(CC(=O)Nc2ccc(Sc3cc(=O)[nH]c4ccccc34)cc2)CC1", "values": [{"measurement": "inhibition at 10 µM", "setting": "[3]", "value": 51.1, "unit": "%"}, {"measurement": "viability at 72 h, 10 µM", "setting": "[4]", "value": 80.3, "unit": "%"}]}
{"smiles": "CC(C)(C)N1CCN(CC(=O)Nc2ccc(Oc3ccc4ccc(=O)[nH]c4c3)c(F)c2)CC1", "values": [{"measurement": "inhibition at 10 µM", "setting": "[3]", "value": 67.7, "unit": "%"}, {"measurement": "viability at 72 h, 10 µM", "setting": "[4]", "value": 89.8, "unit": "%"}]}
{"smiles": "CCN(CC)CC(=O)Nc1ccc(Nc2cc(=O)[nH]c3ccccc23)cc1", "values": [{"measurement": "inhibition at 10 µM", "setting": "[3]", "value": 44.2, "unit": "%"}, {"measurement": "viability at 72 h, 10 µM", "setting": "[4]", "value": 82.6, "unit": "%"}]}
{"smiles": "CCNCC(=O)Nc1ccc(Oc2cc(=O)[nH]c3ccccc23)cc1", "values": [{"measurement": "inhibition at 10 µM", "setting": "[3]", "value": 25.4, "unit": "%"}, {"measurement": "viability at 72 h, 10 µM", "setting": "[4]", "value": 89.2, "unit": "%"}]}
{"smiles": "CCN(CC)CC(=O)Nc1ccc(Oc2cc(=O)[nH]c3ccccc23)cc1", "values": [{"measurement": "inhibition", "setting": "[1]", "value": "Active"}, {"measurement": "IC50", "setting": "[2]", "value": 5.27, "unit": "µM"}, {"measurement": "inhibition at 10 µM", "setting": "[3]", "value": 86.1, "unit": "%"}, {"measurement": "viability at 72 h, 10 µM", "setting": "[4]", "value": 96.3, "unit": "%"}]}
{"smiles": "O=C(CNC1CCOCC1)Nc1ccc(Sc2cc(=O)[nH]c3ccccc23)cc1", "values": [{"measurement": "inhibition at 10 µM", "setting": "[3]", "value": 53, "unit": "%"}, {"measurement": "viability at 72 h, 10 µM", "setting": "[4]", "value": 83.9, "unit": "%"}]}
